# Most compounds without a hit are left out; they make up all but 1.7% or so of the library.
# Casp6 inh: human caspase-6 inhibitors, primary screen, biochemical, VEID-R110 fluorescence, single point, set 2. P55212. purified caspase-6, Z-VEID-R110 cleavage fluorescence. inhibition, % at 12.5 µM. 0.53% of 350,000 active;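 active = mean inhibition across replicates at least about 35%, with every replicate also reaching that limit, limit read from the data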;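 also: 0% = median of neutral control wells and 100% = no fluorescence left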
# Target sequence (P55212 24-179 limits assumed): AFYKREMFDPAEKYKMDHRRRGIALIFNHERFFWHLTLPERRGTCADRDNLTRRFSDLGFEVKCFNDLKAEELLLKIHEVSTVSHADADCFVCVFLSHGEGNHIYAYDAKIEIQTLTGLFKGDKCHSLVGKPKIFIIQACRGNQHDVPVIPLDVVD
# Target sequence (P55212 194-293 limits assumed): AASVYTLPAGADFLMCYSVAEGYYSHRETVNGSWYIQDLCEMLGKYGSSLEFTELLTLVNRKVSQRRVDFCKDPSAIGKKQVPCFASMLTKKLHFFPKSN
# Scp1 inh: Scp-1 phosphatase inhibitors, primary screen, biochemical, colorimetric, uHTS; Carboxy-terminal domain RNA polymerase II polypeptide A small phosphatase 1 (Homo …; AID 493091, 2011; Recombinant Scp1, phosphopeptide, malachite green phosphate absorbance; 0.88% of 340,000 active; inhibition, % at 20 µM;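 active = inhibition above about 50% at 20 µM, limit read from the data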;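 also: plate controls were DMSO wells with enzyme for no effect and wells lacking enzyme for full effect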
# Target sequence (Q9GZU7 76-261 limits assumed): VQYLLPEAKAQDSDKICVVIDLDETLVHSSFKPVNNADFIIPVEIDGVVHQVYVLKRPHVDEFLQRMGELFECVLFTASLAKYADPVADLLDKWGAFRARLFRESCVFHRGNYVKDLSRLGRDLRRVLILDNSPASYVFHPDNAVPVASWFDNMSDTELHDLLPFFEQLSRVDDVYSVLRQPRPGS
#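 assay system = SCP-1 phosphatase catalytic domain, residues 76-261 | buffer or medium = 50 mM Tris acetate pH 5.5, 0.005% Tween-20, 10 mM MgCl2 | incubation = enzyme reaction 45 min at room temperature, colour 5 min, stabilisation 30 min | signal = Phosphate-binding colour reagent, absorbance read at 630 nm | measure = % inhibition at 20 µM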
# LMPTP block: LMPTP phosphatase inhibitors, primary screen, biochemical, fluorescence intensity, uHTS. Low molecular weight phosphotyrosine protein phosphatase (Homo sapiens), P24666. recombinant LMPTP-A, OMFP fluorogenic substrate. inhibition, % at 20 µM. 0.22% of 360,000 active. AID 651560, 2012;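 active = compounds that cut the enzyme signal by at least half of the control window in the single-dose screen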;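 also: plate controls were DMSO wells with enzyme plus substrate for no effect and substrate without enzyme for full effect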
#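 Test system – LMPTP-A phosphatase enzyme · Quantity – 0.625 nM LMPTP-A final · Reagent – OMFP substrate, 400 µM final · Dosing – one test concentration per compound, 20 µM, with 3% DMSO overall · Timing – 50 min enzyme reaction at room temperature, protected from light · Detection – fluorescence intensity · Controls – substrate-only low control, DMSO enzyme-plus-substrate high control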
# STEP inh: STEP phosphatase inhibitors, primary screen, biochemical, fluorescence intensity, uHTS; recombinant STEP, OMFP fluorogenic substrate; inhibition, % at 20 µM; 0.25% of 360,000 active;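 active = inhibition at 20 µM, scaled per plate between control wells, above about 37%, limit read from the data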;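 also: 0% = DMSO with enzyme and substrate and 100% = substrate only without enzyme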
#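 Assay system: isolated STEP enzyme. Buffer or medium: pH 6.0 Bis-Tris with DTT and Tween 20. Also added: fluorogenic phosphatase substrate OMFP at 25 µM final. Dosing: 20 µM, 1% DMSO. Timing: 20 min reaction, room temperature, in the dark. Measured by: fluorescence intensity, excitation 480 nm, emission 540 nm. Evaluation: normalized % inhibition.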
# DNMT1 inh: human DNMT1 methyltransferase inhibitors, primary screen, biochemical, molecular beacon, fluorescence, HinP1I cleavage, uHTS | 0.83% of 360,000 active | inhibition (reported as % activation of signal), % at 10 µM | DNA (cytosine-5)-methyltransferase 1 (Homo sapiens), P26358 | AID 588458, 2011; in the data active = inhibition above about 50%
# SUMO1-SIM PPI: modulators of SUMO1 protein-protein interactions, primary screen, biochemical, uHTS; Small ubiquitin-related modifier 1 (Homo sapiens), P63165; SUMO1 binding to a labelled peptide, TR-FRET, 1 h; inhibition, % at 20 µM; 0.33% of 360,000 active; AID 602429, 2012; in the data active = inhibition above about 37%
# Target sequence (P63165 whole entry, looked up): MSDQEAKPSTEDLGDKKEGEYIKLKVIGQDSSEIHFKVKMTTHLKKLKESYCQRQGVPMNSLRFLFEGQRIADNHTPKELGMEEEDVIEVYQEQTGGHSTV
# Numbers without * were called inactive; . = no result given; + = active, no number.
SMILES,Casp6 inh,Scp1 inh,LMPTP block,STEP inh,DNMT1 inh,SUMO1-SIM PPI
O=C(CSc1ccc(-c2ccncc2)nn1)c1ccc(Cl)cc1,-0.2,2.2,-0.5,2.7,8.1,50.7*
NN1C(=O)c2cccc3c(C(=O)O)ccc(c23)C1=O,.,11.9,-2.2,1.5,3.7,-15.9
O=C1c2cc(O)c(O)cc2OC(c2ccc(O)c(O)c2)C1O (stereo unspecified),54.9*,-1.8,1.9,5.5,10.4,-2.8
O=C1c2cccnc2C(=O)N1Cc1ccc(S(=O)(=O)N2CCN(c3ccc(Cl)cc3)CC2)cc1,1.2,-11.2,2.4,1.7,-1.4,60.2*
Nc1ccc2nc3c(=O)n(CCc4ccccc4)c(=O)[nH]c3nc2c1,-0.6,-1.9,3.4,-75.1,51.0*,-36.0
COc1ccc(NC(C)=O)cc1NC(=O)c1cccc(S(=O)(=O)N2CCN(Cc3ccccc3)CC2)c1,1.4,-1.1,-0.4,-0.8,-5.8,26.1
Nc1ccc2cn[nH]c2c1,44.0*,-6.3,-2.6,0.5,-6.6,-2.0
CC(=O)NC1C(=O)N(CCN2CCOCC2)c2ccc(Cl)cc21 (stereo unspecified),39.7*,3.6,0.7,-11.3,-1.9,15.8
CC(C)c1ccc(C(=O)N2CCCC(c3cc(C(=O)Nc4ccccc4Cl)no3)C2)cc1 (stereo unspecified),57.4*,.,5.1,0.8,-4.4,3.5
O=C(CSc1ccc(Cl)cc1)c1ccco1,.,72.9*,20.4,11.0,97.9*,2.8
CCOc1cc2c(C#N)c(N3CCCC3)nc(N)c2c(N)n1,15.1,3.5,3.6,2.0,2.0,8.4
COc1cc(C=C2C(=O)C=CC2=O)ccc1O,79.0*,.,6.2,.,.,18.4
Fc1ccccc1-c1nc(NCCCN2CCOCC2)c2ccccc2n1,2.0,-2.6,50.6*,-3.9,1.3,0.2
COc1cccc2cc(C(=O)N3CCN(C(=O)c4ccco4)CC3)c(=O)oc12,.,-1.1,-1.3,-1.6,3.4,3.7
O=C(CCl)NC(Cc1c[nH]c2ccc(OCc3ccccc3)cc12)C(=O)O (stereo unspecified),36.0*,6.3,-3.0,2.2,0.2,0.0
O=C(N/N=C/C(Br)=C/c1ccccc1)c1ccncc1,1.4,-11.4,-0.4,-1.8,-5.5,-28.3
COc1ccc2nc(NC(=O)c3ccc4ncsc4c3)sc2c1,.,-0.2,-0.9,-2.7,-9.6,42.7*
CCNc1ccc2noc3c2c1C(=O)c1ccccc1-3,.,11.8,-14.6,-321.2,62.9*,-12.0
CC(C)C#Cc1ccc([C@@H]2[C@H]3CN(C(=O)c4ccccn4)CC(=O)N3[C@H]2CO)cc1,2.7,.,.,.,.,.
Nc1c2c(=O)[nH]c(O)cc2nn1-c1ccccc1,39.8*,-7.7,1.8,-2.0,40.9,14.6
C=CCn1c(SCC(=O)c2ccc(O)c(O)c2)nnc1-c1cccnc1,61.2*,72.5*,24.1,6.9,10.8,12.8
O=C(COC(=O)c1cc(=O)c2ccccc2o1)NCc1ccccc1,-3.9,-2.8,-0.4,-3.2,2.4,0.7
COc1cc(CNC2CCCCCCC2)cc(Cl)c1OCC(N)=O,-3.8,-1.9,-1.0,-0.2,1.8,-1.2
COc1ccc(C2c3[nH]c4ccccc4c3C[C@H]3C(=O)N(c4ccccc4C(=O)N4CCC(C(=O)O)CC4)C(=O)N23)cc1 (stereo partly specified),-1.5,9.5,-1.0,-0.4,-0.5,8.4
O=C(COC(=O)c1cc(=O)[nH]c2ccccc12)NC1CCCCCCC1,0.1,-5.2,-0.2,6.7,2.1,-10.2
SMILES,Casp6 inh,Scp1 inh,LMPTP block,STEP inh,DNMT1 inh,SUMO1-SIM PPI
O=C(COc1ccccc1)Nc1ccccc1F,3.8,-7.0,-1.7,-1.7,-1.4,3.4
C[C@@H]1CN([C@@H](C)CO)C(=O)c2cccc(NC(=O)Nc3ccccc3)c2O[C@@H]1CN(C)Cc1ccc(Cl)c(Cl)c1,2.1,.,.,.,.,.
O=C(NC1CCCc2ccccc21)C1CCN(S(=O)(=O)c2cnc[nH]2)CC1 (stereo unspecified),.,-2.2,0.0,-4.1,-3.6,2.4
CCCCn1c2ccccc2c2nnc(SCC(=O)NC3=NN=C(c4ccccc4)CS3)nc21,-1.6,.,.,.,.,.
COC(=O)c1cc(C)nc2c1C(=O)C(=O)C=C2N1CCOCC1,82.7*,5.6,20.7,10.8,96.6*,78.9*
O=[N+]([O-])c1cc(F)c2cccnc2c1O,92.4*,14.5,48.2,15.9,-1.0,-37.5
COCCNC(=O)C(c1ccco1)N(Cc1ccc(OC)cc1)C(=O)Cn1nnc2ccccc21 (stereo unspecified),.,0.2,-0.4,-1.6,8.2,-0.7
CCCCCC(=O)N1CC2(CC(c3cccc(NC(=O)[C@@H]4CCC(=O)N4)c3)=NO2)C[C@@H]1C(N)=O (stereo partly specified),7.1,-0.5,-0.6,-2.3,5.7,-0.3
COc1cc(NCCCNC(C)C)c2nccc(C)c2c1,87.9*,-9.5,-0.1,3.6,17.3,-64.3
Cc1ccc2nc(-c3ccccc3)c(-c3ccccc3)nc2c1,0.4,-3.4,1.1,1.6,3.2,-14.1
CC(=O)N(C)c1ccc(N=Cc2cc3c(cc2[N+](=O)[O-])OCO3)cc1,36.0*,-10.5,0.2,1.2,-13.9,-21.8
Nc1cc(C(=O)O)c(N)c2c1C(=O)c1ccccc1C2=O,.,81.7*,7.5,7.5,17.1,32.9
Cc1ccccc1-c1ccc([C@@H]2[C@@H](CO)N3CCCCN(C(=O)Nc4ccc(F)cc4)C[C@H]23)cc1,2.5,.,.,.,.,.
C=CCn1c2ccccc2c(=O)c2cc(C#Cc3cc(OC)cc(OC)c3)ccc21,-4.2,52.2*,5.7,0.4,-1.8,-90.5
O=C(/C=C\c1ccco1)Oc1cccc2cccnc12,59.6*,16.6,-0.1,1.6,24.0,3.5
C[C@H](O)[C@@H]1C(=O)N2CCc3c([nH]c4c(-c5ccccc5)cccc34)[C@@H]2C[C@@H]1N(C)C(=O)Nc1ccccc1,-1.4,.,.,.,.,.
Cc1nc(N)nc(N)c1/C=C/C(C)(C)c1ccc(Cl)cc1,3.4,6.3,80.8*,5.8,0.2,4.8
C[C@@H]1CN([C@@H](C)CO)C(=O)c2cc(NC(=O)Nc3ccc(C(F)(F)F)cc3)ccc2O[C@@H]1CN(C)Cc1ccc(Cl)c(Cl)c1,-3.0,.,.,.,.,.
Cc1cc(N/N=C/c2ccc(O)cc2)c2cccc(C)c2n1,0.0,-0.6,57.4*,2.1,37.3,-1.1

# Compound activity deposited in PubChem BioAssay by several laboratories.
